Data from ChEMBL document CHEMBL1136457, “MexAB-OprM-specific efflux pump inhibitors in Pseudomonas aeruginosa. Part 1: discovery and early strategies for lead optimization” (2003).

How the values were obtained:
Type in all cases: functional
[1] = tested on: Pseudomonas aeruginosa; assay: Minimum Potentiation Concentration of EPI required to achieve an 8-fold reduction in antibiotic MIC of AZT against MexAB-OprM pump system in Pseudomonas aeruginosa with 10% horse serum
In short: (§1)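 Broth microdilution in Mueller–Hinton broth, P. aeruginosa PAM1723, starting inoculum 10^6 CFU/mL, 18 h at 37 °C; run with and without 10% horse serum. Aztreonam MIC read by visual growth; MPC8 taken as lowest inhibitor concentration giving 8-fold reduction of aztreonam MIC.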

[2] = tested on: Pseudomonas aeruginosa; assay: Minimum Potentiation Concentration of EPI required to achieve an 8-fold reduction in antibiotic MIC of AZT against MexAB-OprM pump system in Pseudomonas aeruginosa without horse serum; in short: as §1
[3] = tested on: Pseudomonas aeruginosa; assay: Minimum Potentiation Concentration of EPI required to achieve an 8-fold reduction in antibiotic MIC of levofloxacin against MexABOprMover-expressing strain of Pseudomonas aeruginosa
In short: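 P. aeruginosa PAM1723 in Mueller–Hinton broth, broth microdilution per NCCLS M7-A4, starting inoculum 10^6 CFU/mL, inhibitor titrated with levofloxacin; 18 h at 37 °C. Levofloxacin MIC read at 70% growth inhibition by OD 595 nm. Value is the inhibitor concentration giving an 8-fold drop in levofloxacin MIC, measured without serum.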

[4] = Ratio of potentiation of aztreonam (AZT) with 10% horse serum to without serum
In short: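 Ratio of aztreonam MPC8 with 10% horse serum to MPC8 without serum, both from Mueller–Hinton broth microdilution against PAM1723 (10^6 CFU/mL, 18 h, 37 °C, visual growth read-out).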

Compound	MPC8 [1] [µg/mL]	MPC8 [2]	MPC8 [3] [µg/mL]	Ratio [4]
CCC(C)(C(N)=O)c1csc(/C=C/c2cccc(NC(=O)Cc3ccccc3C(=O)O)c2)n1 (configuration not stated)	40	20 µg/mL	80	2
CC(C)c1csc(CCc2ccnc(NC(=O)Cc3ccccc3C(=O)O)c2)n1	10	5 µg/mL	2.5	2
CC(C)(C)c1csc(/C=C/c2cccc(NC(=O)Cc3ccccc3C(=O)O)c2)n1	20	<=0.63 ug ml-1	0.63	> 32
CC(C)c1csc(/C=C/c2cccc(NC(=O)C(O)c3ccccc3C(=O)O)c2)n1 (configuration not stated)	40	2.5 µg/mL		16
CC(C)c1csc(/C=C/c2cccc(NC(=O)Cc3ccccc3C(=O)O)c2)n1	10	<=0.63 ug ml-1		> 16
CC(C)c1csc(/C=C/c2cncc(NC(=O)Cc3ccccc3C(=O)O)c2)n1	10	5 µg/mL	2.5	2
O=C(Cc1ccccc1C(=O)O)Nc1cccc(/C=C/c2nc(C(F)(F)C(F)(F)F)cs2)c1	80	2.5 µg/mL		32
CC(C)c1csc(COc2ccnc(NC(=O)Cc3ccccc3C(=O)O)c2)n1	5	2.5 µg/mL		2
CC(C)c1csc(/C=C/c2cccc(NC(=O)[C@@H]3OC(C)(C)O[C@H]3C(=O)O)c2)n1	40	20 µg/mL		2
COC(C(=O)Nc1cccc(/C=C/c2nc(C(C)C)cs2)c1)c1ccccc1C(=O)O (configuration not stated)	160	20 µg/mL	10	8
O=C(Cc1ccccc1C(=O)O)Nc1cccc(/C=C/c2nc(-c3ccccc3)cs2)c1	40	1.25 µg/mL		32
CC(C)c1csc(/C=C/c2ccnc(NC(=O)Cc3ccccc3C(=O)O)c2)n1	10	>10 µg/mL	0.31	
CC(C)c1csc(/C=C/c2cccc(NC(=O)[C@H]3OC(C)(C)O[C@@H]3C(=O)O)c2)n1	20	5 µg/mL		4
CC(C)(C)c1csc(/C=C/c2cccc(NC(=O)Cc3ncccc3C(=O)O)c2)n1	20	2.5 µg/mL	1.25	8
CC(C)c1csc(/C=C/c2cccc(NC(=O)Cc3ccccc3C(=O)O)n2)n1	80	20 µg/mL	>80	4
